From PubChem
Rows were chosen to be rich in hits. Some 1.9% of all compounds tested hit in one or more screens of this group.
Rin1-Abl PPI inh: inhibitors of Rin1-Abl protein binding, primary screen, biochemical, TR-FRET | 360,000 tested, 0.4% active | inhibition, % at 7.35 µM | Tyrosine-protein kinase ABL1 (Homo sapiens) + Ras and Rab interactor 1 (Homo sapiens), … | AID 588664, 2011; in the data active = inhibition above about 5%, passing the limit was not always enough
SR-BI DiI-HDL act: activators of SR-BI mediated DiI-HDL uptake, primary screen, ldlA[mSR-BI] CHO cells, DiI fluorescence; 3 h; 100 = double the neutral-control signal; activation, % at 12.5 µM; 320,000 tested, 0.096% active;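 active = mean replicate activation of at least 60% and every replicate at or above 60%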;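 also: 0% = median plate neutral-control signal and 100% = twice that signal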
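Material: SR-BI-overexpressing, LDLR-lacking CHO cells | Dosing: Single compound concentration, delivered by pin transfer | Probe or stimulus: Labelled HDL, 10 µg/mL | Signal: Bottom-read cell fluorescence after medium removal, ex 550/em 595 nm | Schedule: 3 h, 37 °C | Evaluation: HDL uptake via cellular fluorescence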
SR-BI DiI inh: inhibitors of SR-BI mediated HDL lipid uptake, primary screen, ldlA[mSR-BI] cells, fluorescence, single point; 320,000 tested, 0.96% active; ldlA[mSR-BI] CHO cells, DiI-HDL uptake fluorescence, 3 h; inhibition, % at 12.5 µM; Scavenger receptor class B member 1 (Mus musculus), Q61009;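 active = mean replicate inhibition of at least 70% and a set share of replicates each scoring 70 or more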;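 also: 0% = median of neutral control wells and 100% = median of positive control wells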
GRK2 aptamer HTS: compounds blocking aptamer binding on GRK2 – biochemical, human GRK2, bead flow cytometry, HTS, primary screen; Beta-adrenergic receptor kinase 1 (Homo sapiens), P25098; FAM-aptamer displacement from GRK2; inhibition of aptamer binding, % at 10 µM; 330,000 tested, 0.59% active;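 active = inhibition of aptamer binding above 40%, roughly 3 SD of noise, on plates passing a quality check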;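 also: median bead fluorescence of bound FAM aptamer so fluorescent compounds give negative values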
GRK2 inh confirm: GRK2 aptamer-displacing inhibitors, retest, confirmation, biochemical, cherry pick 1, bead flow cytometry; shares compounds with GRK2 aptamer HTS; bead-bound GRK2, FAM-aptamer displacement; aptamer displacement, % at 10 µM; 2,000 tested, 4% active; AID 504451, 2011;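 active = aptamer displacement above 40%, near three times the noise of non-fluorescent compounds, on plates passing quality checks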;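 also: negative values mostly reflect intrinsic compound fluorescence rather than true enhancement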
FAM quench CP1: counter-screen for GRK2 aptamer inhibitors: fluorescent aptamer quenchers; 2,000 tested, under 10 active; AID 504580; shares compounds with GRK2 aptamer HTS; Carboxyfluorescein RNA aptamer on beads, flow cytometry quenching; stronger effect = lower value; fluorescence response (% of DMSO), % at 10 µM;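 active = compounds that quench the bead-bound fluorescent RNA probe, cutting fluorescence to under half of the solvent control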;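 also: counterscreen run without GRK2 so only probe quenching by compound is measured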
GRK2 confirm 2: GRK2 aptamer-displacing inhibitors, hit retest, confirmation, biochemical, cherry pick 2, bead flow cytometry | shares compounds with GRK2 aptamer HTS | bead-bound GRK2, FAM-aptamer displacement | inhibition of aptamer binding, % at 10 µM | 360 tested, under 10 active;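 active = inhibition of aptamer binding above 40%, about triple the noise seen with nonglowing compounds, on plates passing quality control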;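 also: negative values mostly come from compounds that fluoresce themselves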
FAM quench CP2: counter-screen for GRK2 binding hits: quenchers of fluorescent RNA aptamer; shares compounds with GRK2 aptamer HTS; carboxyfluorescein RNA aptamer beads, flow cytometry quenching; stronger effect = lower value; fluorescence response vs DMSO, % at 10 µM; 360 tested, under 10 active; AID 588494;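 active = response vs DMSO under 50%, meaning signal dropped by over half, treated as fluorescence quencher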;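 also: labelled aptamer on streptavidin beads without GRK2 as a quench counter-screen; 100% = bead fluorescence of DMSO wells and lower means quenching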
Active calls of the source: *.

For Cn1c(-c2ccc3nc(N)sc3c2)nc2cc(N)ccc21 the results were Rin1-Abl PPI inh 0, SR-BI DiI-HDL act 24, SR-BI DiI inh -24, GRK2 aptamer HTS 52*, GRK2 inh confirm 4 and FAM quench CP1 96.
For COc1ccc(C2=NO[C@@H]3C(=O)N(c4ccc5c(c4)OCCO5)C(=O)[C@H]23)cc1OC the results were Rin1-Abl PPI inh 6, SR-BI DiI-HDL act 26, SR-BI DiI inh -26, GRK2 aptamer HTS 0, GRK2 confirm 2 18 and FAM quench CP2 104.
`CCN(CC)C1CC(=O)N(c2cccc(Cl)c2)C1=O` (stereo not drawn) gave Rin1-Abl PPI inh -3, SR-BI DiI-HDL act 17, SR-BI DiI inh -17 and GRK2 aptamer HTS 0.
Screening Cc1csc(NC(=O)C2CCCCN2S(=O)(=O)c2ccccc2)n1 (stereo not drawn) returned Rin1-Abl PPI inh 1, SR-BI DiI-HDL act -5, SR-BI DiI inh 5, GRK2 aptamer HTS 95*, GRK2 inh confirm -2 and FAM quench CP1 102.
`CCOc1ccc(-c2c(C(=O)N/N=C/c3ccc(C)cc3)nnn2-c2nonc2N)cc1` gave Rin1-Abl PPI inh -4, SR-BI DiI-HDL act -44, SR-BI DiI inh 44 and GRK2 aptamer HTS 0.
For COCCN(C(=O)c1ccccc1Oc1ccccc1)c1c(N)n(CC(C)C)c(=O)[nH]c1=O the results were Rin1-Abl PPI inh 3, SR-BI DiI-HDL act 7, SR-BI DiI inh -7, GRK2 aptamer HTS 41*, GRK2 inh confirm 0 and FAM quench CP1 98.
For COc1cccc(C(NC(C)=O)c2nc(-c3cccc(C(C)C)c3)cs2)c1 (stereo not drawn) the results were Rin1-Abl PPI inh 2.
For COC(=O)c1ccc(Oc2ccc3nncn3n2)cc1 the results were Rin1-Abl PPI inh 8, SR-BI DiI-HDL act 1, SR-BI DiI inh -1, GRK2 aptamer HTS 49*, GRK2 inh confirm 0 and FAM quench CP1 100.
Cc1ccc2oc(C(=O)N(C)Cc3ccon3)c(C)c2c1 was read as Rin1-Abl PPI inh 3, SR-BI DiI-HDL act 0, SR-BI DiI inh 0, GRK2 aptamer HTS 92*, GRK2 inh confirm -1 and FAM quench CP1 104.
Screening O=c1[nH]c2ccccc2nc1/C=C/c1ccccc1 returned Rin1-Abl PPI inh 0, SR-BI DiI-HDL act -14, SR-BI DiI inh 14, GRK2 aptamer HTS 52*, GRK2 inh confirm 2 and FAM quench CP1 100.
For CCOc1ccccc1N(CC(=O)Nc1ccccc1Br)S(=O)(=O)c1ccccc1 the results were Rin1-Abl PPI inh 2.
Cc1cc(C)cc(C(=O)N2CCN(c3ccccn3)CC2)c1 was read as Rin1-Abl PPI inh 0, SR-BI DiI-HDL act -6, SR-BI DiI inh 6, GRK2 aptamer HTS 3, GRK2 inh confirm -4 and FAM quench CP1 99.
COc1ccc(/C(C)=N/N2C(=O)c3ccccc3NC2c2ccc(O)c(OC)c2)cc1 (stereo not drawn) was read as Rin1-Abl PPI inh -1, SR-BI DiI-HDL act -4, SR-BI DiI inh 4 and GRK2 aptamer HTS 2.
Cn1cccc1/C=C1\SC(=Nc2ccccc2)NC1=O was read as Rin1-Abl PPI inh -1, SR-BI DiI-HDL act -17, SR-BI DiI inh 17 and GRK2 aptamer HTS 0.
For CC1=C(C(=O)OCC2CCCCC2)C(c2ccc(O)cc2)NC(=O)N1 (stereo not drawn) the results were Rin1-Abl PPI inh 3, SR-BI DiI-HDL act -6, SR-BI DiI inh 6, GRK2 aptamer HTS 16, GRK2 inh confirm -42 and FAM quench CP1 192.
Screening CCn1c(=O)c(C(=O)NNC(=O)c2cccc(Cl)c2)c(O)c2ccccc21 returned Rin1-Abl PPI inh -2, SR-BI DiI-HDL act 16, SR-BI DiI inh -16, GRK2 aptamer HTS 54*, GRK2 inh confirm -9 and FAM quench CP1 105.
`CCc1ccc(OC(=O)Cc2ccc(OC)c(S(=O)(=O)N3CCOCC3)c2)cc1` gave Rin1-Abl PPI inh 2, SR-BI DiI-HDL act 2, SR-BI DiI inh -2 and GRK2 aptamer HTS 0.
Screening COc1ccc(OC)c(/C=N/NC(=O)c2ccncc2)c1 returned Rin1-Abl PPI inh -4, SR-BI DiI-HDL act 1, SR-BI DiI inh -1, GRK2 aptamer HTS 57*, GRK2 inh confirm -1 and FAM quench CP1 99.
Screening O=C(O)C1CC(c2cccc(Br)c2)=NO1 (stereo not drawn) returned Rin1-Abl PPI inh -8, SR-BI DiI-HDL act 10, SR-BI DiI inh -10, GRK2 aptamer HTS 0, GRK2 confirm 2 -5 and FAM quench CP2 107.
CC1(c2ccccc2)NC(=O)N(CC(=O)N(c2ccccc2)C2CCS(=O)(=O)C2)C1=O (stereo not drawn) was read as Rin1-Abl PPI inh 0, SR-BI DiI-HDL act 21, SR-BI DiI inh -21 and GRK2 aptamer HTS 2.
`Cc1nc(C(=O)NCc2ccccc2)sc1C1(C)CC(c2ccccc2)=NO1` (stereo not drawn) gave Rin1-Abl PPI inh 6, SR-BI DiI-HDL act -30, SR-BI DiI inh 30, GRK2 aptamer HTS 2, GRK2 inh confirm -1 and FAM quench CP1 101.
For O=C(CS(=O)(=O)c1cccc(C(F)(F)F)c1)Nc1ccccc1Cl the results were Rin1-Abl PPI inh -1, SR-BI DiI-HDL act 13, SR-BI DiI inh -13, GRK2 aptamer HTS 1, GRK2 confirm 2 -5 and FAM quench CP2 107.
`O=C(O)C1CC(c2ccccc2)=NO1` (stereo not drawn) gave Rin1-Abl PPI inh 2, SR-BI DiI-HDL act 40, SR-BI DiI inh -40, GRK2 aptamer HTS 17, GRK2 confirm 2 -33 and FAM quench CP2 102.
`COc1ccc([N+](=O)[O-])cc1NC(=O)c1cccs1` gave Rin1-Abl PPI inh -2, SR-BI DiI-HDL act -38, SR-BI DiI inh 38 and GRK2 aptamer HTS 1.
COc1ccc(Cl)cc1N1C(=O)[C@@H]2C(c3cccc(OC)c3OC)=NO[C@@H]2C1=O was read as Rin1-Abl PPI inh 2, SR-BI DiI-HDL act 12, SR-BI DiI inh -12, GRK2 aptamer HTS 6, GRK2 confirm 2 8 and FAM quench CP2 102.
Cn1c(=S)n(CCC(=O)O)c2ccccc21 was read as Rin1-Abl PPI inh 0, SR-BI DiI-HDL act 21, SR-BI DiI inh -21, GRK2 aptamer HTS 15, GRK2 inh confirm -1 and FAM quench CP1 98.
`O=C(NNC(=O)c1ccccc1O)c1ccc(S(=O)(=O)Nc2ccccc2F)cc1` gave Rin1-Abl PPI inh -3, SR-BI DiI-HDL act -59, SR-BI DiI inh 59 and GRK2 aptamer HTS 1.
`O=C(NCc1cccs1)c1cc(-c2ccc(O)cc2)on1` gave Rin1-Abl PPI inh 0, GRK2 aptamer HTS 79*, GRK2 inh confirm -3 and FAM quench CP1 98.
Screening CN(Cc1nc2ccccc2[nH]1)C(=O)C1CCC(=O)N(CCc2cccc(F)c2)C1 (stereo not drawn) returned Rin1-Abl PPI inh 1, SR-BI DiI-HDL act 14, SR-BI DiI inh -14, GRK2 aptamer HTS 3, GRK2 inh confirm 0 and FAM quench CP1 103.
For O=C(NC(=S)NCc1ccccc1)c1ccc2c(c1)OCO2 the results were Rin1-Abl PPI inh 1, SR-BI DiI-HDL act 14, SR-BI DiI inh -14, GRK2 aptamer HTS 94*, GRK2 confirm 2 -35 and FAM quench CP2 100.
